Published values pooled from the literature.
Lines come from different studies, so protocols differ.
Cell line: MDA-MB-231
Observed: cell growth or viability

| SMILES | technique | tested at | time | measurement | result |
| --- | --- | --- | --- | --- | --- |
| NCCC(=O)Nc1ccccc1/N=c1\cc(-c2ccc3c(c2)OCCO3)oc2cc(F)ccc12 | CCK-8 | 1 µM | – | inhibition | 52.9% |
| O=C(NN=Cc1ccc(Cl)cc1)C1CC(=O)N(c2ccc(F)cc2F)C1 (centres unmarked) | MTT | – | 72 h | EC50 | 29.9 µM |
| O=C(Nc1ccc(Cl)cc1)Nc1ccc(Oc2nc3ccccc3n3cnnc23)cc1 | MTT | 100 µM | 24 h | viability | 46.6% |
| COc1ccc2/c(=N/c3ccccc3NC(=O)[C@H](C)N)cc(-c3ccc4c(c3)OCCO4)oc2c1 | CCK-8 | 1 µM | – | inhibition | 13.8% |
| CCN(CC)CCNC(=O)c1c(C)[nH]c(/C=C2\C(=O)Nc3ccc(F)cc32)c1C | MTT | – | 72 h | EC50 | 3.4 µM |
| Nc1nc(S)nc(O)c1N=Cc1cn(-c2ccccc2)nc1-c1ccc(Cl)cc1 | – | – | 48 h | CC50 | 18.4 µM |
| O=C(Nc1ccccc1)Nc1ccc(Oc2nc3ccccc3n3cnnc23)cc1 | MTT | 3.125 µM | 24 h | viability | 100% |
| Cc1ccc(-c2nn(-c3ccccc3)cc2C=Nc2c(N)nc(S)nc2O)cc1 | – | – | 48 h | CC50 | 14.3 µM |
| COc1cccc(NC(=O)Nc2ccc(Oc3nc4ccccc4n4cnnc34)cc2)c1 | MTT | 3.125 µM | 24 h | viability | 91.5% |
| NCCC(=O)Nc1ccc(/N=c2\cc(-c3ccc4c(c3)OCO4)oc3ccccc23)cc1 | CCK-8 | 1 µM | – | inhibition | 5.95% |
| O=C(NN=Cc1ccc(Br)cc1)C1CC(=O)N(c2ccc(F)cc2F)C1 (centres unmarked) | MTT | – | 72 h | EC50 | 22.6 µM |
